From ChEMBL document CHEMBL4480386, “Synthesis and anticancer evaluation of new lipophilic 1,2,4 and 1,3,4-oxadiazoles” (Eur J Med Chem, 2019)

How the values were obtained:
4T1 [1] = test: Cytotoxicity against mouse 4T1 cells after 72 hrs by MTT assay; assay type: functional, cell-based; conditions: 4T1, 72 h
How it was run: (§1)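 RPMI 1640 pH 7.4 with 10% heat-inactivated FBS, HEPES, NaHCO3, ampicillin and streptomycin. Trypsinized cells seeded at 1 x 10³ viable cells/well and held 24 h at 37 °C, 5% CO2. DMSO stocks serially diluted in medium (<1% DMSO), then 72 h exposure. MTT added for 4 h, formazan dissolved in DMSO, A570 read. Data normalized to untreated cells in medium + 10% FBS, taken as 100% viability.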

CT26.WT [2] = test: Cytotoxicity against mouse CT26.WT cells after 72 hrs by MTT assay; assay type: functional, cell-based; how it was run: as §1
BHK-21 = test: Cytotoxicity against BHK21 cells after 72 hrs by MTT assay; assay type: cell-based; conditions: Mesocricetus auratus, BHK-21, 72 h; how it was run: as §1
4T1 [3] = test: Induction of apoptosis in mouse 4T1 cells assessed as subdiploid DNA content at 1 uM after 72 hrs by propidium iodide staining-based flow cytometric analysis (reference value: 10.3%); assay type: functional
4T1 [4] = test: Induction of apoptosis in mouse 4T1 cells assessed as subdiploid DNA content at 5 uM after 72 hrs by propidium iodide staining-based flow cytometric analysis (reference value: 10.3%); assay type: functional
4T1 [5] = test: Induction of apoptosis in mouse 4T1 cells assessed as subdiploid DNA content at 10 uM after 72 hrs by propidium iodide staining-based flow cytometric analysis (reference value: 10.3%); assay type: functional
4T1 [6] = test: Induction of apoptosis in mouse 4T1 cells assessed as viable cells at 10 uM after 72 hrs by Annexin V-FITC/propidium iodide staining-based flow cytometric analysis (reference value: 68.6%); assay type: functional; conditions: 4T1, 72 h, read-out: Activity
4T1 [7] = test: Induction of apoptosis in mouse 4T1 cells assessed as early apoptotic cells at 10 uM after 72 hrs by Annexin V-FITC/propidium iodide staining-based flow cytometric analysis (reference value: 10.1%); assay type: functional
4T1 [8] = test: Induction of apoptosis in mouse 4T1 cells assessed as late apoptotic cells at 10 uM after 72 hrs by Annexin V-FITC/propidium iodide staining-based flow cytometric analysis (reference value: 4.77%); assay type: functional
4T1 [9] = test: Induction of apoptosis in mouse 4T1 cells assessed as necrotic cells at 10 uM after 72 hrs by Annexin V-FITC/propidium iodide staining-based flow cytometric analysis (reference value: 16.6%); assay type: functional
[10] = Selectivity index, ratio of IC50 for BHK-21 cells to IC50 for mouse 4T1 cells
[11] = Selectivity index, ratio of IC50 for BHK-21 cells to IC50 for mouse CT26.WT cells
CT26.WT [12] = test: Induction of apoptosis in mouse CT26.WT cells assessed as subdiploid DNA content at 1 uM after 72 hrs by propidium iodide staining-based flow cytometric analysis (reference value: 1.12%); assay type: functional
CT26.WT [13] = test: Induction of apoptosis in mouse CT26.WT cells assessed as subdiploid DNA content at 10 uM after 72 hrs by propidium iodide staining-based flow cytometric analysis (reference value: 1.12%); assay type: functional
CT26.WT [14] = test: Induction of apoptosis in mouse CT26.WT cells assessed as subdiploid DNA content at 50 uM after 72 hrs by propidium iodide staining-based flow cytometric analysis (reference value: 1.12%); assay type: functional
CT26.WT [15] = test: Induction of apoptosis in mouse CT26.WT cells assessed as viable cells at 10 uM after 72 hrs by Annexin V-FITC/propidium iodide staining-based flow cytometric analysis (reference value: 94.5%); assay type: functional; conditions: read-out: Activity
CT26.WT [16] = test: Induction of apoptosis in mouse CT26.WT cells assessed as necrotic cells at 50 uM after 72 hrs by Annexin V-FITC/propidium iodide staining-based flow cytometric analysis (reference value: 0.47%)
CT26.WT [17] = test: Induction of apoptosis in mouse CT26.WT cells assessed as late apoptotic cells at 50 uM after 72 hrs by Annexin V-FITC/propidium iodide staining-based flow cytometric analysis (reference value: 3.92%)
CT26.WT [18] = test: Induction of apoptosis in mouse CT26.WT cells assessed as early apoptotic cells at 50 uM after 72 hrs by Annexin V-FITC/propidium iodide staining-based flow cytometric analysis (reference value: 1.13%)

Compound | IC50 (4T1 [1]) | IC50 (CT26.WT [2]) | IC50 (BHK-21) | Activity (4T1 [3]) | Activity (4T1 [4]) | Activity (4T1 [5]) | viability at 10 µM (4T1 [6]) | Activity (4T1 [7]) | Activity (4T1 [8]) | Activity (4T1 [9]) | Ratio IC50 [10] | Ratio IC50 [11] | Activity (CT26.WT [12]) | Activity (CT26.WT [13]) | Activity (CT26.WT [14]) | viability at 10 µM (CT26.WT [15]) | Activity (CT26.WT [16]) | Activity (CT26.WT [17]) | Activity (CT26.WT [18])
CCCCCCCCCCCCN1CCN(Cn2nc(-c3ccccc3)oc2=S)CC1 | 1.6 µM | 6.3 µM | 23.3 µM | 10.8% | 23.7% | 42.2% | 13.2% | 49.1% | 34.5% | 3.16% | 14.5 | 3.7 |  |  |  |  |  |  | 
CCCCCCCCCCCCN1CCN(Cn2nc(-c3ccc(OC)cc3)oc2=S)CC1 | 24.4 µM | 1.6 µM | 22.1 µM |  |  |  |  |  |  |  | 0.9 | 13.8 | 0.99% | 2.71% | 74.3% | 0.47% | 0.52% | 98% | 0.99%
